Data set [1] concerns the target T1, Monoglyceride lipase (Mus musculus) (UniProt O35678).
T1 sequence (whole entry): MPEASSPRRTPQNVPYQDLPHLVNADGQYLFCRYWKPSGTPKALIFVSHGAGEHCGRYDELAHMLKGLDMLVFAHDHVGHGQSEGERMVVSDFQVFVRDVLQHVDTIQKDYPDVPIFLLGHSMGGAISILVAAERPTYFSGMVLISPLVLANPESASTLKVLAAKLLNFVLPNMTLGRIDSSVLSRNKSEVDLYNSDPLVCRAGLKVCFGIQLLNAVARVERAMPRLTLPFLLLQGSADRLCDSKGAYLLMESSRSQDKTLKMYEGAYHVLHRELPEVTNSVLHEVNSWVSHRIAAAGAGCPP
The data set can be described thus: In-vivo inhibition of mouse MAGL assessed as effect on docosahexaenoic level in brain at 5 mg/kg, ip measured after 1 hr by LC-MS/MS analysis. It is filed as functional, organism-based. In a few lines: (§1)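 Adult male mice received 5 mg/kg i.p. (n = 3/group), DMSO vehicle. Killed at 1 h. Half-brains used for lipid analysis by LC-MS; the other half homogenised for MAGL activity assay. Compared with vehicle by two-tailed t-test.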

Data set [2] has as its target T1, Monoglyceride lipase (Mus musculus). In words: In-vivo inhibition of mouse MAGL assessed as effect on stearic level in brain at 5 mg/kg, ip measured after 1 hr by LC-MS/MS analysis. It is filed as functional, organism-based. The method, boiled down: as §1
The target is the same in data set [3]. The data set can be described thus: In-vivo inhibition of mouse MAGL assessed as effect on palmitic level in brain at 5 mg/kg, ip measured after 1 hr by LC-MS/MS analysis. It is filed as functional, organism-based. In a few lines: as §1
The nature of data set [4]: Kinetic solubility of compound in PBS at pH 6.5 measured after 1 hrs by UV-HPLC analysis. The conditions noted are these: read-out: Kinetic_solubility. It is filed as physicochemical.
A further data set concerns the target CYP2C9 (Homo sapiens, UniProt P11712). The data set can be described thus: Inhibition of CYP2C9 (unknown origin) at 10 uM relative to control. It counts as ADME.
The next data set has as its system mouse P-gp. The data set can be described thus: Efflux ratio of permeability from basolateral to apical side over apical to basolateral side in pig LLC-PK1 cells transfected with mouse P-gp incubated for 3 hrs by LC-MS/MS analysis. It counts as ADME, cell-based, Sus scrofa. In a few lines: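 LLC-PK1 cells stably transfected with mouse Abcb1a, grown in Medium 199 with 10% FBS and 100 ng/mL colchicine, seeded on PET filters 4 days ahead. Compound 1 µM added to the donor side in phenol-red-free medium; transport measured A→B and B→A in triplicate.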

Data set [5] can be described thus: Lipophilicity, logD of the compound at pH 7.4. It is filed as physicochemical. The conditions noted are these: buffer.
The nature of data set [6]: Metabolic stability in mouse liver microsome assessed as clearance at 1 uM measured after 45 mins in presence of NADPH by LC-MS/MS analysis. It counts as ADME. The following applies: mouse liver microsomes, read-out: CLH. In a few lines:
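Pooled human or mouse liver microsomes (0.5 mg/mL) in 0.1 M phosphate pH 7.4 with an NADPH regenerating system; compound 1 µM at 37 °C. Sampled at 1–45 min, quenched with acetonitrile containing internal standard, LC-MS/MS. Clint from the slope of log peak-area ratio against time, per mg protein.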

We go through 1 compound from ChEMBL document CHEMBL5537190, “Development of Potent and Selective Monoacylglycerol Lipase Inhibitors. SARs, Structural Analysis, and Biological Characterization” (J Med Chem, 2024).

Broadly, the inhibition is how much of the control response was suppressed. As usually defined, the efflux ratio is the permeability from basolateral to apical divided by that in the opposite direction, in the common usage. For orientation: logD means the decadic logarithm of the distribution of all forms, ionised or not, between an organic phase and buffer at a given pH. A low value points to lower lipophilicity.

Converted amounts (≈) assume the structure as drawn. The source made the active and inactive calls. No cut-off for these calls is given here.

CYP2C9, sequence (P11712 whole entry): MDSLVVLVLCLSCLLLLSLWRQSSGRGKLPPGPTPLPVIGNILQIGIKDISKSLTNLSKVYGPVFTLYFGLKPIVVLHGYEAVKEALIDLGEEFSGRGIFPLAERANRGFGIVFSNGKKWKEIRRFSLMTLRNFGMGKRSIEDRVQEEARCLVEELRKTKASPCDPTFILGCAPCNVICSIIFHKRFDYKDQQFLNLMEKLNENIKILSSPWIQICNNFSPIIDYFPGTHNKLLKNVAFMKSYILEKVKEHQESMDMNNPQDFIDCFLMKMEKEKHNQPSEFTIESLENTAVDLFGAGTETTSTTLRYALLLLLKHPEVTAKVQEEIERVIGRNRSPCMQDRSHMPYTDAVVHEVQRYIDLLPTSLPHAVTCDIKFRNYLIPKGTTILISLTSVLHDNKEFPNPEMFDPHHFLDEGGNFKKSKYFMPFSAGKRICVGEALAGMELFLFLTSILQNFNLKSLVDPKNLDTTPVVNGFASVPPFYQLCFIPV

With `O=C1[C@H](c2ccccc2)[C@@H](c2ccccc2)N1C1CCN(C(=O)n2cncn2)CC1` (racemic), the inhibition entry in data set [1], in data set [2] and in data set [3] was “Active” throughout. Also, the solubility kinetic at 1 h in data set [4] amounted to 52 µg/mL (≈ 130 µM). Moreover, at CYP2C9, the inhibition at 10 µM amounted to 69.5%. Further, in the data set on mouse P-gp, the efflux ratio at 3 h came out at 1.4. The compound further yielded a logD in data set [5] of 2.6. Also, in data set [6], the microsomal CLint at 1 µM was 164 µL/min/mg.
